Data published in the RNAGym collection of RNA variant scans (doi:10.1126/science.aae0568).
Variants at the floor of the assay were thinned out.

B1: tRNA (parent)
chain: GUUCCGUUGGCGUAAUGGUAACGCGUCUCCCUCCUAAGGAGAAGACUGCGGGUUCGAGUCCCGUACGGAACG

Variants of: B1
Test: yeast fitness relative to wild type (ratio to wild type); higher = fitter; tRNA-Arg(CCU), competitive growth, 37 C, YPD
Method in brief: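 A pool of Saccharomyces cerevisiae strains, each with a tRNA-Arg(CCU) gene variant at the native genomic locus, was competed in YPD at 37°C for 24 hours across six parallel replicates. The variants had been chemically synthesised at a 3% per-site mutation rate over 69 sites, and gene amplicons before and after competition were read by 100-nucleotide paired-end sequencing. Darwinian fitness relative to wild type rested on changes in genotype frequencies. Genotypes required ≥ 100 starting reads, and estimates < 0.5 were set to 0.5.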

| Variant | yeast fitness |
| --- | --- |
| GCUCCGUUGGCAUAAUGCUAACGCGUCUCCCUUCUAAGGAGAAGACUGCGGGUUCGAGUCCCGUACGGAACG [U2C G12A G18C C33U] | 0.561 |
| GCCCCGUUGGCGUAAUGGUACCGAGUCUCCCUCCUAAGGAGAAGACUGCGGGUUCGAGUCCCGUCCGGAACG [U2C U3C A21C C24A A65C] | ≤ 0.5 |
| GCUCCGUUGGCGUAAUGGUAACGCAUCUCCCUCCUAAGGAGUAGACUGCGGGUUCGAGUCCCGUACGGAACG [U2C G25A A42U] | 0.561 |
| GCUCCGUUGGCGUAAUGGUAACCCGUCUCCGUUCUAAGGAGGAGACUGCGGCUUCGAGUCCCGUACGGAGCG [U2C G23C C31G C33U A42G G52C A70G] | ≤ 0.5 |
| GCUCCGUUGGCGUAAUGGUAACGCGUCUCCCUCCUAAAGAGAAGACUGCGGGUUCGAGUCCCGUACGGAACG [U2C G38A] | 0.901 |
| GCUCCGUUGACAUAAUGCUAACGCGUCUCCCUUCUAAGGAGAAGACUGCGGGUUCGAGUCCCGUACGGCACG [U2C G10A G12A G18C C33U A69C] | ≤ 0.5 |
| GCUCCGUUGGCGUAAUGAUAACGCGUCUCCCUCCUCAGGAGAAGUCUGGGGGUUCGAGUCCCGUACGGAACG [U2C G18A A36C A45U C49G] | ≤ 0.5 |
| GCUCCGUUGGCGUAAUGGUAACCCGUCUCCGUUCUAAGGAGGAGACUGCGGGUUCGAGUCCCGUACUGAACG [U2C G23C C31G C33U A42G G67U] | ≤ 0.5 |
| GCUCCGUUGGCAUAGUGGUAACGCGUCUCCCUCCUAAGGAGAUGACUGCGGGUUCGAGUCCGGUACGGAACG [U2C G12A A15G A43U C62G] | ≤ 0.5 |
| GCUCCAUUGGCGUAAUGGUAACGCGUCUCCCUCCUAAGGAGAAGACUGCGGGUUCGUGUCCUGUACGGAACG [U2C G6A A57U C62U] | ≤ 0.5 |
| GCUCCGUUGGCGUAAUGGUAACGCGUCUCCCUCCUAAGGAGAAGACUGCGGGUUCCAGUCCCGUACGGAACG [U2C G56C] | 0.727 |
| GCUCCGUUGGCGUAAUGGUAACGCGUCUCCCUCCUAAGGAGAAGACUGCGGGUUCGAAUCCCGUACGCAACG [U2C G58A G68C] | 0.645 |
| GCUCCGUUGGCGUAAUGGUAACGCGUCUCCCUCCUAAGGAGAAGACUGCGGGUUCGAGUCUCGUACGAAACG [U2C C61U G68A] | ≤ 0.5 |
| GCUCCCUUGGGGUACUGGUAACGCCUGUCGCUCCUAACGAGAAGACUGCGGGUUCGAGUCCCGUACGGAACG [U2C G6C C11G A15C G25C C27G C30G G38C] | ≤ 0.5 |
| GCUCCGUUUGCGUAAUGGUCACGCGUCUCCCUCCUAAGGAGAAGACUGCGGGUUCGGGUCCCGUCCGGAACG [U2C G9U A20C A57G A65C] | ≤ 0.5 |
| GCUCCGUUCGCGUAAUGGUAACGCGUCUCCCUCCUAAGGAGAAGACUGCGGGUUCGAGUCCCGUACGGCACG [U2C G9C A69C] | 0.524 |
| GCUCCGUUGGCGUAAUGGUAACGCGUCUCCCUCCUAAGAAGAAAACUGCGGGUUCGAGUCCCGUACGGAACG [U2C G39A G44A] | 0.66 |
| GCUCCGUUGGCGUAAUGGUAACGCAUCUCCCUCCUAAGGAGAAGACUGCGGAUUCGAGUCCCGUACGGAACG [U2C G25A G52A] | ≤ 0.5 |
| GCUCCGUUGGCGUAAUGGUAACGCGUCUCCCUCCUAAGGAGAAGACUGCGAGUUCGAGUCCCGUACGGAACG [U2C G51A] | 0.822 |

| Variant | yeast fitness |
| --- | --- |
| GCUCCGUUGGCGUAAUGGUAACGCGUCUCCCUCCUAAGGAGAAGACUGCGCGUUCGAGUCCCGUACGGAACG [U2C G51C] | 0.687 |
| GCACCGUUGGCGUAAUGGUAACGCGUCUCCCUCCUAAGGCGAAGACUGCGGGUUCGAGUCCCGUACGGAACG [U2C U3A A40C] | ≤ 0.5 |
| GCUCCGUUGGCGUAAUGAUAACGCAUCUCCCUCCUAAGGAGAAGACUGCGGGUUCGAGUCCCGUACGGAACG [U2C G18A G25A] | 0.599 |
| GCUCCGUUGGCGUAAUGGUAACGCCUCUCCCUCCUUAAGAGAAGACUGCGGGUUCGAGUCCCGUACGGAACG [U2C G25C A36U G38A] | ≤ 0.5 |
| GCUCCAUUGGCGUAAUGGUAACGCGUCUCCCUCCUAAGGAGAAGACUGCGGGUUCGAGUCGCGUACGGAACG [U2C G6A C61G] | ≤ 0.5 |
| GCUCCGUUGGCGUAAUGAUAACGUGUCUCCCUCCUAAGGAGAAGACUGCGGGUUCGAGUCCCGUACGGAACG [U2C G18A C24U] | 0.529 |
| GCUCCGUUGGCGUAAUGGUAACCCGUCUCCCUCCUAAGGAGAAGACUGCGGGUUGGAGUCCCGUACGGAACG [U2C G23C C55G] | 0.553 |
| GCUCCAUUGGCGUAAUGGUAACGCGUCUCCUUCCUAAGGAGAAGACUGUGGGUUCGAGUCCCGUACGGAACG [U2C G6A C31U C49U] | 0.641 |
| GCUCCGUUGGCGUAAUGAUAACGCGUCCCCCUCCUAAGGAGCAGACUGCGGGUUCCAGUCCCGUCCGGAACG [U2C G18A U28C A42C G56C A65C] | 0.61 |
| GCUCCAUUGGCGUAAUGGUAACACGUUUCCCUCCUAAGGAGAAGCCUGCGGGUUCGAGUACCGUACGGAACG [U2C G6A G23A C27U A45C C60A] | 0.605 |
| GCUCCGUUGGCGUAAUGCUAGCGCGUAUCUCUCCUAAAGAGAAGACUGCGGGUUCGAGUCCCGUACGGAACG [U2C G18C A21G C27A C30U G38A] | ≤ 0.5 |
| GCUCCGUUGGCGUAAUGGUAACGCGUCUCCCUCCUAAGGAGAAGACUACGGGUUCGAGUUCCGUACGGAACG [U2C G48A C60U] | ≤ 0.5 |
| GCUCCGUUGGCGUAAUGGUAACGCGUCUCCCUCCUAAGGAGAAGACUGCGGGUUCGAGUCCCAUACGGAACG [U2C G63A] | 0.799 |
| GCUCCGUUGACGUAAUGGUAACGCGUCUCCCUCCUAAGGAGAAGACUGCGGGUACGAGUCCUGUAAGGAACG [U2C G10A U54A C62U C66A] | ≤ 0.5 |
| GCUCCCUUGGCGUAAUGGUAACGCAUCUCCCUCCUCAGGAGAAGACUGCGGGUUCGAGUCCCGUACGGAACG [U2C G6C G25A A36C] | ≤ 0.5 |
| GCUCCGUUGGCGUAAUGGUAACACGUCUCCCUCCUAAAGAGAAGACUGCGGGUUCCAGUCUCGUACGGAACG [U2C G23A G38A G56C C61U] | ≤ 0.5 |
| GCUCCGUUGGCAUAAUGGCAUCGCGUCUCCCUCCUAAGGAGAAGACUGCGGGUUCGACUCCCGUACGGAACG [U2C G12A U19C A21U G58C] | 0.603 |
| GCUCCGUUGGCGUAAUGGUAACGCGUCUCCCUCCUAAGGAGAAGACUGCGGGUUCGAGUCCCGUAUGGAACG [U2C C66U] | 0.968 |
| GCUCCGUUGGCCUAAUGGUAACGCGUCUCCCUCCUAAGGCGAAGACUGCGGGUUCGAGUCCCGUACGGAACG [U2C G12C A40C] | ≤ 0.5 |
